Measured values published in ChEMBL document CHEMBL3108740, “Design, synthesis, and biological evaluation of 1-phenylpyrazolo[3,4-e]pyrrolo[3,4-g]indolizine-4,6(1H,5H)-diones as new glycogen synthase kinase-3β inhibitors” (J Med Chem, 2013).
≈ marks a conversion by molar mass, not a printed value. Calls of active or inactive are those of the source. The rule behind the calls is not given here.

Experiments:
[1] = biological target: T1, Glycogen synthase kinase-3 beta (Homo sapiens, UniProt P49841); assay: Inhibition of GSK-3beta (unknown origin) using (RREGGMSRPAS(p)VDG as substrate assessed as 32P[gamma-ATP] incorporation into substrate after 15 mins by autoradiography
Target sequence in this assay (P49841 whole entry): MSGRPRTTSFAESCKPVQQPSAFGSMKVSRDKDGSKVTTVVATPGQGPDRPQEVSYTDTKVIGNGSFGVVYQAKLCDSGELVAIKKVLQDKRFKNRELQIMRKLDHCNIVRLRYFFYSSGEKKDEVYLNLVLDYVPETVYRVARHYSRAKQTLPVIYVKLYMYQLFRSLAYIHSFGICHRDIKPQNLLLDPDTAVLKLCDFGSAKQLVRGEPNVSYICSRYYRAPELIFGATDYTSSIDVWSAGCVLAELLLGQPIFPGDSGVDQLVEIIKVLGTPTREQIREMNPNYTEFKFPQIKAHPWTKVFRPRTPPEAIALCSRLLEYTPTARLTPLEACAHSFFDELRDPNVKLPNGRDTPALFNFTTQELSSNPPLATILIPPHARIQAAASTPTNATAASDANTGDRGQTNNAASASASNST

[2] = biological target: Glycogen synthase kinase-3 alpha (Homo sapiens) (UniProt P49840); assay: Inhibition of human recombinant GSK-3alpha using ATP/Ulight-CFFKNIVTPRTPPPSQGK-amide as substrate at 1 uM after 60 mins by LANCE assay
Sequence of Glycogen synthase kinase-3 alpha (Homo sapiens) (P49840 2-483 limits assumed): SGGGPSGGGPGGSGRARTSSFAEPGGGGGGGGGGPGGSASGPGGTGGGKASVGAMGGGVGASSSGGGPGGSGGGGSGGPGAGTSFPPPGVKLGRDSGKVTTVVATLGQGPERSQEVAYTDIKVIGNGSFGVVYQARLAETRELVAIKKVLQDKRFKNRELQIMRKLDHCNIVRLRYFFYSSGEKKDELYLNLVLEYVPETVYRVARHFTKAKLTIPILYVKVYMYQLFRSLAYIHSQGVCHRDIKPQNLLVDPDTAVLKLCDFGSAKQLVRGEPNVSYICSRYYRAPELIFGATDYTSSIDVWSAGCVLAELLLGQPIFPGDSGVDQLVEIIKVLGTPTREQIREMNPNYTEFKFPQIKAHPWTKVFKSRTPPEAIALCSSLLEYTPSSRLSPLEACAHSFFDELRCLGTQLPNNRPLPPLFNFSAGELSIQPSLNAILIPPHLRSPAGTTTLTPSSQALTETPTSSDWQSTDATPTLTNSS
Method in brief: (§1)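 Selectivity panel of 17 human protein kinases, each tested at a single 1 µM concentration. Read-out was percent inhibition of kinase activity. Values are the average of two independent measurements.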

[3] = biological target: Cyclin-dependent kinase 2 (Homo sapiens, UniProt P24941); assay: Inhibition of human recombinant CDK2 using ATP/Ulight-CFFKNIVTPRTPPPSQGK-amide as substrate after 30 mins by LANCE assay
[4] = biological target: T1, Glycogen synthase kinase-3 beta; assay: Inhibition of human GSK-3beta-mediated tau phosphorylation in doxycycline/synthetic tau fibril-induced HEK293 cells assessed as increase in faster-mobility 17025 band at 1 uM after 48 hrs by Immunoblotting analysis; format: cell-based
Method in brief: (§2)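 HEK-293 cells express full-length 4-repeat tau (T40) carrying P301L under a doxycycline-regulated promoter. Doxycycline induces expression; 48 h later cells are seeded with synthetic fibrils made from recombinant tau. They are then treated with 1 µM compound or vehicle for 48 h, with non-fibril cells as controls. Lysates are immunoblotted with AT180 (pT231/pS235), 17025 (total tau) and GAPDH as loading control.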
Target sequence in this assay (P49841 whole entry, looked up): as the sequence (P49841 whole entry) above

[5] = biological target: Serine/threonine-protein kinase RAF and Dual specificity mitogen-activated protein kinase kinase 1 (Raf/MEK) (Homo sapiens) (UniProt P04049+Q02750); assay: Inhibition of human RAF1/MEK1 at 1 uM; format: protein assay; method in brief: as §1
[6] = biological target: Receptor-type tyrosine-protein kinase FLT3 (Homo sapiens) (UniProt P36888); assay: Inhibition of human FLT3 at 1 uM; method in brief: as §1
[7] = biological target: T2, Aurora kinase A (Homo sapiens) (UniProt O14965); assay: Inhibition of human recombinant Aurora A expressed in insect sf21 cells using ATP/Ulight-RRRSLLE as substrate at 1 uM after 15 mins by LANCE assay; method in brief: as §1
T2 sequence (whole entry): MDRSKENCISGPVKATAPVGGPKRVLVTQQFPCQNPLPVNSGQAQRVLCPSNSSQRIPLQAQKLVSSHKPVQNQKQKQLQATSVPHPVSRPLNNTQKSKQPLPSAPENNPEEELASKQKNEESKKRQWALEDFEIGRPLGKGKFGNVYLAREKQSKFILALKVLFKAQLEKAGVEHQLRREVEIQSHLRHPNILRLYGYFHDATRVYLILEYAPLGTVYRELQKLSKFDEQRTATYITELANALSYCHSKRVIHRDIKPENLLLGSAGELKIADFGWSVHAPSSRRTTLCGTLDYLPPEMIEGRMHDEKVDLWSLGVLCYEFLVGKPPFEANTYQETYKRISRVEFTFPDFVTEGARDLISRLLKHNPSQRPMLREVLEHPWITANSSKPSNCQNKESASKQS

[8] = biological target: Calcium/calmodulin-dependent protein kinase type II subunit alpha (Homo sapiens) (UniProt Q9UQM7); assay: Inhibition of human recombinant CaMK2alpha using ATP/Ulight-CGSGSGRPRTSSFAEG as substrate at 1 uM after 30 mins by LANCE assay; method in brief: as §1
[9] = biological target: Platelet-derived growth factor receptor beta (Homo sapiens) (UniProt P09619); assay: Inhibition of human recombinant PDGFRbeta expressed in insect cells using ATP/Ulight-PolyGAT[EAY(1:1:1)]n as substrate at 1 uM after 30 mins by LANCE assay; method in brief: as §1
Sequence of Platelet-derived growth factor receptor beta (Homo sapiens) (P09619 whole entry): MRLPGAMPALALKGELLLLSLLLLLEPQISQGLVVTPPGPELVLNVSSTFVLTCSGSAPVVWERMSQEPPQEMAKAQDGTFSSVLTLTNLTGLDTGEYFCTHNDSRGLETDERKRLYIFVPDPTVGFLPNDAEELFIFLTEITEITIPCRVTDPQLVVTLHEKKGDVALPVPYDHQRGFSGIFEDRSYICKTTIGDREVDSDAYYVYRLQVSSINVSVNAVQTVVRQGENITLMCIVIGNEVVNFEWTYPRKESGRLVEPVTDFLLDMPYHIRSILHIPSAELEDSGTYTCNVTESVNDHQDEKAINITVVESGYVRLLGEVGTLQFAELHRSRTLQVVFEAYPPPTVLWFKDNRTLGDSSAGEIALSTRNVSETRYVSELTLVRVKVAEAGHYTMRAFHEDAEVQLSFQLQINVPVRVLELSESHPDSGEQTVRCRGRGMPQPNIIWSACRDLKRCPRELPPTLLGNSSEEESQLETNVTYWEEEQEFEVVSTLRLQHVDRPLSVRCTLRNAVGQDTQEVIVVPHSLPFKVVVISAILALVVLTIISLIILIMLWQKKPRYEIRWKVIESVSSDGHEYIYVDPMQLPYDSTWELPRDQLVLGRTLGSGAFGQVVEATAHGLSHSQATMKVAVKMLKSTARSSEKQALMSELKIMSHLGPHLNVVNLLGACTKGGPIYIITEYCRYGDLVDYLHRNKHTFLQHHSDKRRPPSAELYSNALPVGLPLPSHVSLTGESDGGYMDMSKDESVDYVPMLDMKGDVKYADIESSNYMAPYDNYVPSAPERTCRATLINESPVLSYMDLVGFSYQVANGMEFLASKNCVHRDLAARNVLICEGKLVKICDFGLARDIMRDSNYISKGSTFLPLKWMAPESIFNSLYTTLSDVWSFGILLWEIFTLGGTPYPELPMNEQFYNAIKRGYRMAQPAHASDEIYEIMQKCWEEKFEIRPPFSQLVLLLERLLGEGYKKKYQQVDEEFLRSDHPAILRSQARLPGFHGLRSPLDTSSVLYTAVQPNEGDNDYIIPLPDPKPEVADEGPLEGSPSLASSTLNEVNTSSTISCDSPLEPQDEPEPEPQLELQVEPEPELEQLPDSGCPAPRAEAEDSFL

[10] = biological target: Vascular endothelial growth factor receptor 2 (Homo sapiens) (UniProt P35968); assay: Inhibition of human recombinant VGFR2 expressed in insect sf9 cells using ATP/Ulight-CAGAGAIETDKEYYTVKD as substrate at 1 uM after 60 mins by LANCE assay; method in brief: as §1
Sequence of Vascular endothelial growth factor receptor 2 (Homo sapiens) (P35968 whole entry): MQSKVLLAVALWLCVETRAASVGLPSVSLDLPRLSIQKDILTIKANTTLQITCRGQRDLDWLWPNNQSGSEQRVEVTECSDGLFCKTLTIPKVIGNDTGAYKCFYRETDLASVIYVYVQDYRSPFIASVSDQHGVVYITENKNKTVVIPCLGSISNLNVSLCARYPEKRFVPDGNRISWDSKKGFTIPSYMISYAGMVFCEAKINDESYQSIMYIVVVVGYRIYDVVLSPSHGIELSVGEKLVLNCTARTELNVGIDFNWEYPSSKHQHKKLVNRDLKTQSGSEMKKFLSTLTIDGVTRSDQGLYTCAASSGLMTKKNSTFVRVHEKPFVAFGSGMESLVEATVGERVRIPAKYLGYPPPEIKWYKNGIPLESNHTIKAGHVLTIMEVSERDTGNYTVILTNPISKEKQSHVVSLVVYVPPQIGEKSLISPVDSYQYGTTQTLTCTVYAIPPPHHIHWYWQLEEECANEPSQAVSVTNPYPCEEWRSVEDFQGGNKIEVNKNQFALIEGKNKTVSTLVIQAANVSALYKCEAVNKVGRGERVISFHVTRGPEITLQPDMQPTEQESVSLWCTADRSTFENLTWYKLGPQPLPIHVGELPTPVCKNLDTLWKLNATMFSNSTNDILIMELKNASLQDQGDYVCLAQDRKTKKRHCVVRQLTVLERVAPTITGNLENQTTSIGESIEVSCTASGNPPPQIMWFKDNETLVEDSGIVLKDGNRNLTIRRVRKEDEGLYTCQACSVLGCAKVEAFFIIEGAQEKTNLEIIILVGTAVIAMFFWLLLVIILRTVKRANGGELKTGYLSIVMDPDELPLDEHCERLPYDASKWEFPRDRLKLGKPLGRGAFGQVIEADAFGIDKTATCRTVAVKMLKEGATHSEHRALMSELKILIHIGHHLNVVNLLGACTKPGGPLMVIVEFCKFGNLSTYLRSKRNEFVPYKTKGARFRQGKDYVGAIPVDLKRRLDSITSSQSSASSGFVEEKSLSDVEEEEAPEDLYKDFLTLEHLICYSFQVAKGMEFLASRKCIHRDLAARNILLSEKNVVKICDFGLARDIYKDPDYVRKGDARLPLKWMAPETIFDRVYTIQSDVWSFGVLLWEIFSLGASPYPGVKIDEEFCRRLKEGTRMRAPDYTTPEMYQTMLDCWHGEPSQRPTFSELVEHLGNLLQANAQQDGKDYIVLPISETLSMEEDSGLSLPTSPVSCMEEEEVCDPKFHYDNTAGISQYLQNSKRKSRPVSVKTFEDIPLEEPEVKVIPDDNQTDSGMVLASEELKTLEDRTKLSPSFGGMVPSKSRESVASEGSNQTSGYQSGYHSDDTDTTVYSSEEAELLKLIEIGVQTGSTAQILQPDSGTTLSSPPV

[11] = biological target: cAMP-dependent protein kinase catalytic subunit alpha (Homo sapiens) (UniProt P17612); assay: Inhibition of human PKAalpha at 1 uM; method in brief: as §1
[12] = biological target: Leucine-rich repeat serine/threonine-protein kinase 2 (Homo sapiens) (UniProt Q5S007); assay: Inhibition of human recombinant LRRK2 expressed in insect cells using ATP/Ulight-RRRSLLE as substrate at 1 uM after 60 mins by LANCE assay; method in brief: as §1
[13] = biological target: Cyclin-dependent kinase 5/CDK5 activator 1 (Homo sapiens) (UniProt Q00535+Q15078); assay: Inhibition of human recombinant CDK5/p35 expressed in insect cells using ATP/Ulight-CFFKNIVTPRTPPPSQGK-amide as substrate at 1 uM after 60 mins by LANCE assay; method in brief: as §1
[14] = biological target: Tyrosine-protein kinase Fyn (Homo sapiens) (UniProt P06241); assay: Inhibition of human recombinant Fyn expressed in insect cells using ATP/biotinyl-betaAbetaAbetaAYQAEENTYDEYEN as substrate at 1 uM after 60 mins by HTRF assay; method in brief: as §1
[15] = Aqueous solubility of the compound at pH 7.4; format: physicochemical
[16] = biological target: Mitogen-activated protein kinase 3 (Homo sapiens) (UniProt P27361); assay: Inhibition of human recombinant ERK1 expressed in Escherichia coli using ATP/Ulight-CFFKNIVTPRTPPPSQGK-amide as substrate at 1 uM after 30 mins by LANCE assay; method in brief: as §1
[17] = biological target: T3, Serine/threonine-protein kinase Sgk1 (Homo sapiens) (UniProt O00141); assay: Inhibition of human recombinant SGK1 using ATP/Ulight-RRRSLLE as substrate at 1 uM after 30 mins by LANCE assay; method in brief: as §1
T3 sequence (whole entry): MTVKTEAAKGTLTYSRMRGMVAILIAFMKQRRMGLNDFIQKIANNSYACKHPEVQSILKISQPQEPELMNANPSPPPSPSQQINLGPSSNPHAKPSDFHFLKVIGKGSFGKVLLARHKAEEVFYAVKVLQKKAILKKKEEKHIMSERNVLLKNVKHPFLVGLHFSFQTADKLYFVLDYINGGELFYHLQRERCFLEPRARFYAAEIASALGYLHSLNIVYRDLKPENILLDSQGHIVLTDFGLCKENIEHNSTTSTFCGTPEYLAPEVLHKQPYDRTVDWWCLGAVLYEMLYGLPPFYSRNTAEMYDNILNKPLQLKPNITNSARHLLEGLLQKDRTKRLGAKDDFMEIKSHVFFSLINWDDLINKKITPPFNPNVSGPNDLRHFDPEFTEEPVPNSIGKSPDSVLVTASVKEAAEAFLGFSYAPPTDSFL

[18] = biological target: T1, Glycogen synthase kinase-3 beta; assay: Inhibition of GSK3beta in human NCI/ADR-RES cells up to 5 uM; format: cell-based
Method in brief: (§3)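 Ovarian carcinoma OVCAR-8 cells and their cognate P-glycoprotein-overexpressing line NCI/ADR-RES. Compound tested at concentrations up to 5 µM.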
Target sequence in this assay (P49841 whole entry, looked up): as the sequence (P49841 whole entry) above

[19] = biological target: T4, Mitogen-activated protein kinase 13 (Homo sapiens) (UniProt O15264); assay: Inhibition of human recombinant P38delta expressed in Escherichia coli using ATP/Ulight-CFFKNIVTPRTPPPSQGK-amide as substrate at 1 uM after 15 mins by LANCE assay; method in brief: as §1
T4 sequence (whole entry): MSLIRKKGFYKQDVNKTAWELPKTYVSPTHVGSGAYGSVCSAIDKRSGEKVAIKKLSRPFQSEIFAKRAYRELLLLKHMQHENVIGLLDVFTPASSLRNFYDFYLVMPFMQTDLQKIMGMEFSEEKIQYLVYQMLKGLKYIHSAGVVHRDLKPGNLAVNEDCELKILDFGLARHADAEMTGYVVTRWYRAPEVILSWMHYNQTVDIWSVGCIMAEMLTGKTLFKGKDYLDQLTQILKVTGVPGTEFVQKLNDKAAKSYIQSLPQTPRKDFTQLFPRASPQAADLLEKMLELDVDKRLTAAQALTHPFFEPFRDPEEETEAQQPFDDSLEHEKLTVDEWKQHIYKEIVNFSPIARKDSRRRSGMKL

[20] = biological target: T1, Glycogen synthase kinase-3 beta; assay: Inhibition of human GSK-3beta-mediated tau phosphorylation in doxycycline/synthetic tau fibril-induced HEK293 cells assessed as increase in faster-migrating AT180 band at 1 uM after 48 hrs by Immunoblotting analysis; format: cell-based; method in brief: as §2
Target sequence in this assay (P49841 whole entry, looked up): as the sequence (P49841 whole entry) above

[21] = biological target: Proto-oncogene tyrosine-protein kinase receptor Ret (Homo sapiens) (UniProt P07949); assay: Inhibition of human recombinant RET expressed in insect cells using ATP/biotinyl-betaAbetaAbetaAAEEEEYFELVAKKK as substrate at 1 uM after 30 mins by HTRF assay; method in brief: as §1
[22] = biological target: T1, Glycogen synthase kinase-3 beta; assay: Inhibition of human GSK-3beta-mediated tau phosphorylation in doxycycline/synthetic tau fibril-induced HEK293 cells assessed as decrease in slow mobility of AT180 band at 1 uM after 48 hrs by Immunoblotting analysis; format: cell-based; method in brief: as §2
Target sequence in this assay (P49841 whole entry, looked up): as the sequence (P49841 whole entry) above

[23] = biological target: T1, Glycogen synthase kinase-3 beta; assay: Inhibition of GSK3beta in human OVCAR8 cells up to 5 uM; format: cell-based; settings: OVCAR-8; method in brief: as §3
Target sequence in this assay (P49841 whole entry, looked up): as the sequence (P49841 whole entry) above

[24] = biological target: Rho-associated protein kinase 1 (Homo sapiens) (UniProt Q13464); assay: Inhibition of human recombinant ROCK1 using ATP/Ulight-RRRSLLE as substrate at 1 uM after 30 mins by LANCE assay; method in brief: as §1
Sequence of Rho-associated protein kinase 1 (Homo sapiens) (Q13464 2-1354 limits assumed): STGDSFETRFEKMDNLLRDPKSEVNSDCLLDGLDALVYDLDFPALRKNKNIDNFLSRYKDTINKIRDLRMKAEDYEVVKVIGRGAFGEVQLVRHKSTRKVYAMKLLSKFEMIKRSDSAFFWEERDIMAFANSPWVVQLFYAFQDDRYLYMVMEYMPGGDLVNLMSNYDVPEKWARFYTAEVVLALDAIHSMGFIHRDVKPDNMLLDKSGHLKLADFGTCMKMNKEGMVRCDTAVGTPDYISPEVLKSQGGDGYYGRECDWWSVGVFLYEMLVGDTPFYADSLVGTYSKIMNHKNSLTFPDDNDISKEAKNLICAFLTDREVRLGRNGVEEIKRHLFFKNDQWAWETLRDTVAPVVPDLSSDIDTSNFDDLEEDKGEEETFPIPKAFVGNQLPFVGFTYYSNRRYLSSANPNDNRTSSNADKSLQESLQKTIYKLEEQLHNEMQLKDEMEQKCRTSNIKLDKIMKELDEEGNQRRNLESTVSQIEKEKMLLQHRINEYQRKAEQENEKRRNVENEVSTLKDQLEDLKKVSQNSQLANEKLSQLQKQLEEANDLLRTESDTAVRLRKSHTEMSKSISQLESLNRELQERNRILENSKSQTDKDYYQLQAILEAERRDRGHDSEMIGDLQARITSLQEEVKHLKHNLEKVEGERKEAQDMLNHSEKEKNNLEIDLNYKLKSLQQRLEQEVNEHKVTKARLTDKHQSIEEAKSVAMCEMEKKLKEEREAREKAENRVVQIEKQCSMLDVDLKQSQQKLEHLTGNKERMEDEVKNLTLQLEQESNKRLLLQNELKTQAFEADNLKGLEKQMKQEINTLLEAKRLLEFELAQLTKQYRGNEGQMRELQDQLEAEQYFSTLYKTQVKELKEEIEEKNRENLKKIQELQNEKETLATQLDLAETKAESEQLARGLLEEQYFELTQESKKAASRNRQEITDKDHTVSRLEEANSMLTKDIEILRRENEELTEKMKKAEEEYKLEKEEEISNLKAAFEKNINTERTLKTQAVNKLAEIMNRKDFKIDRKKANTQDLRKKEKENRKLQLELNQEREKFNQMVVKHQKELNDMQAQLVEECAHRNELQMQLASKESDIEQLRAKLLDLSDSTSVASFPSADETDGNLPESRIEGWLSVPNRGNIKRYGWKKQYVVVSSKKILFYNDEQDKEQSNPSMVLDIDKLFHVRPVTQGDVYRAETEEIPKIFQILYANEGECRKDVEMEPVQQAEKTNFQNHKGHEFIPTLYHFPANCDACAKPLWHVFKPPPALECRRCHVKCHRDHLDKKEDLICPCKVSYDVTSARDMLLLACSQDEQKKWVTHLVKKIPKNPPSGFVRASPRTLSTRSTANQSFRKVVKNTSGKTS

[25] = species on record: Homo sapiens; assay: Inhibition of human recombinant PKA alpha expressed in Escherichia coli using ATP/Ulight-RRRSLLE as substrate at 1 uM after 10 mins by LANCE assay
Method in brief: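 Single-concentration (1 µM) percent inhibition within a 17-member human kinase panel. Values are the average of two independent measurements.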

[26] = species on record: Homo sapiens; assay: Selectivity ratio of IC50 for human recombinant CDK2 to IC50 for GSK-3beta (unknown origin)

In the case of `Cc1ccccc1-n1nc(C)c2c3c(c4cccn4c21)C(=O)NC3=O`, the IC50 [1] is reported as 440 nM.

Work on `COc1ccccc1-n1ncc2c3c(c4cccn4c21)C(=O)NC3=O` yielded an IC50 [1] of 1000 nM.

Compound `Cc1ccccc1-n1ncc2c3c(c4cccn4c21)C(=O)NC3=O` has an IC50 [1] of 1210 nM.

In the case of `Cc1nn(-c2ccccc2)c2c1c1c(c3cccn32)C(=O)NC1=O`, the IC50 [1] is reported as 690 nM.

For `Cc1nn(-c2ccccc2Cl)c2c1c1c(c3cccn32)C(=O)NC1=O`, the IC50 [1] was 940 nM.

For `Cc1nn(-c2ccc(Cl)cc2Cl)c2c1c1c(c3cccn32)C(=O)NC1=O`, the inhibition [2] was 98.3%, the IC50 [3] was 2800 nM and the inhibition [4] was “Active”. It also gave an inhibition [5] of less than 10%, an inhibition [6] of 30% and an inhibition [7] of less than 10%. It also gave an inhibition [8] of less than 10%, an inhibition [9] of 13.7% and an inhibition [10] of less than 10%. For the same compound, the inhibition [11] was less than 10%, the inhibition [12] was less than 10% and the inhibition [13] was less than 10%. It also gave an inhibition [14] of less than 10%, a solubility [15] of 3.1 µM (≈ 1.19 µg/mL) and an inhibition [16] of less than 10%. The inhibition [17] was less than 10%, the IC50 [1] was 240 nM and the inhibition [18] was “inactive”. The inhibition [19] was less than 10%, the inhibition [20] was “Active” and the inhibition [21] was less than 10%. For the same compound, the inhibition [22] was “Active”, the inhibition [23] was “inactive” and the inhibition [24] was less than 10%. It also gave an inhibition [25] of less than 10% and a Ratio IC50 [26] greater than 10.

`O=C1NC(=O)c2c1c1cnn(-c3ccccc3Cl)c1n1cccc21` gave an IC50 [1] of 810 nM.

In the case of `O=C1NC(=O)c2c1c1cnn(-c3ccccc3)c1n1cccc21`, the IC50 [1] is reported as 1690 nM.
